Measured values published in ChEMBL document CHEMBL1275519, “In vivo pharmacodynamics of ceftobiprole against multiple bacterial pathogens in murine thigh and lung infection models” (Antimicrob Agents Chemother, 2008).
≈ marks a conversion by molar mass, not a printed value.

How the values were obtained:
[1] = T>MIC in methicillin-resistant Staphylococcus aureus 12248 infected CD1 neutropenic mouse at 2-log kill dose of 50.5 mg/kg, sc administered every 6 hrs; assay type: functional; conditions: route subcutaneous
[2] = T>MIC in Escherichia coli ATCC 25922 infected CD1 neutropenic mouse at static dose of 8.25 mg/kg, sc administered every 6 hrs; assay type: functional; conditions: route subcutaneous
Summary of the method: (§1)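 Neutropenic mice (cyclophosphamide i.p. 150 and 100 mg/kg, 4 and 1 days pre-infection) given 0.1 ml thigh inoculum (1:10 dilution of 10^8 CFU/ml), then treated from 2 h post-infection for 24 h with s.c. ceftobiprole medocaril (0.010–160 mg/kg) at varied intervals. Thigh CFU plated from homogenates. Static dose came from a sigmoid Hill model, and T>MIC was estimated from mouse PK and MIC.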

[3] = AUC in CD1 neutropenic mouse with bacterial infection in thigh at 10 mg/kg, sc; conditions: plasma
[4] = T>MIC in Staphylococcus aureus ATCC 29213 infected CD1 neutropenic mouse at static dose of 3.78 mg/kg, sc administered every 6 hrs; assay type: functional; conditions: route subcutaneous; summary of the method: as §1
[5] = T>MIC in Staphylococcus aureus ATCC 22923 infected CD1 neutropenic mouse at static dose of 2.03 mg/kg, sc administered every 6 hrs; assay type: functional; conditions: route subcutaneous; summary of the method: as §1
[6] = T>MIC in methicillin-resistant Staphylococcus aureus 22115 infected CD1 neutropenic mouse at static dose of 16.9 mg/kg, sc administered every 6 hrs; assay type: functional; conditions: route subcutaneous
[7] = T>MIC in Staphylococcus aureus ATCC 29213 infected CD1 neutropenic mouse at 2-log kill dose of 15.4 mg/kg, sc administered every 6 hrs; assay type: functional; conditions: route subcutaneous
[8] = Half life in CD1 neutropenic mouse with bacterial infection in thigh at 40 mg/kg, sc; assay type: ADME, organism-based; parameters: dose 40 mg/kg, route subcutaneous; conditions: in vivo
Summary of the method: (§2)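 Neutropenic thigh-infected mice (cyclophosphamide i.p. 150 mg/kg day −4, 100 mg/kg day −1) given single s.c. ceftobiprole medocaril doses; two groups of three mice per dose bled retro-orbitally at 0.5–6 h, each animal 3–4 times. Total serum drug measured by agar diffusion bioassay with E. coli NIH-J (linear 0.25–256 μg/ml). Cmax, t1/2 and AUC from one-compartment model.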

[9] = test system: Escherichia coli; experiment: Antimicrobial activity against Escherichia coli ATCC 25922 by broth dilution method; assay type: functional
Summary of the method: (§3)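 Ceftobiprole MIC determined by CLSI (NCCLS) broth microdilution.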

[10] = Cmax in CD1 neutropenic mouse with bacterial infection in thigh at 40 mg/kg, sc; assay type: ADME, organism-based; parameters: dose 40 mg/kg, route subcutaneous; conditions: in vivo; summary of the method: as §2
[11] = T>MIC in Streptococcus pneumoniae MNO-418 infected CD1 neutropenic mouse at static dose of 0.238 mg/kg, sc administered every 6 hrs; assay type: functional; conditions: route subcutaneous; summary of the method: as §1
[12] = test system: Klebsiella pneumoniae; experiment: Antimicrobial activity against Klebsiella pneumoniae ATCC 43816 by broth dilution method; assay type: functional; summary of the method: as §3
[13] = test system: Streptococcus pneumoniae; experiment: Antimicrobial activity against Streptococcus pneumoniae CDC 1293 by broth dilution method; assay type: functional; summary of the method: as §3
[14] = test system: Enterobacter cloacae; experiment: Antimicrobial activity against Enterobacter cloacae 4567 by broth dilution method; assay type: functional; summary of the method: as §3
[15] = test system: Staphylococcus aureus; experiment: Antimicrobial activity against Staphylococcus aureus ATCC 29213 by broth dilution method; assay type: functional
Summary of the method: (§4)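 Ceftobiprole MIC by broth microdilution per Clinical and Laboratory Standards Institute (formerly NCCLS) methods, using ceftobiprole standard powder.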

[16] = T>MIC in Staphylococcus aureus ATCC 33591 infected CD1 neutropenic mouse at 2-log kill dose of 15.3 mg/kg, sc administered every 6 hrs; assay type: functional; conditions: route subcutaneous
[17] = T>MIC in methicillin-resistant Staphylococcus aureus 12248 infected CD1 neutropenic mouse at static dose of 29.2 mg/kg, sc administered every 6 hrs; assay type: functional; conditions: route subcutaneous
[18] = test system: Enterobacter cloacae; experiment: Antimicrobial activity against Enterobacter cloacae 2249 by broth dilution method; assay type: functional; summary of the method: as §3
[19] = Half life in CD1 neutropenic mouse with bacterial infection in thigh at 160 mg/kg, sc; assay type: ADME, organism-based; parameters: dose 160 mg/kg, route subcutaneous; conditions: in vivo; summary of the method: as §2
[20] = T>MIC in Pseudomonas aeruginosa ATCC 27853 infected CD1 neutropenic mouse at 2-log kill dose of 110 mg/kg, sc administered every 3 hrs; assay type: functional; conditions: route subcutaneous
[21] = T>MIC in Streptococcus pneumoniae CDC 1293 infected CD1 neutropenic mouse at 2-log kill dose of 3.55 mg/kg, sc administered every 6 hrs; assay type: functional; conditions: route subcutaneous
[22] = T>MIC in Streptococcus pneumoniae CDC 1329 infected CD1 neutropenic mouse at static dose of 2.93 mg/kg, sc administered every 6 hrs; assay type: functional; conditions: route subcutaneous; summary of the method: as §1
[23] = T>MIC in Pseudomonas aeruginosa ATCC 27853 infected CD1 neutropenic mouse at static dose of 25.2 mg/kg, sc administered every 3 hrs; assay type: functional; conditions: route subcutaneous; summary of the method: as §1
[24] = T>MIC in Staphylococcus aureus ATCC Smith infected CD1 neutropenic mouse at static dose of 4.21 mg/kg, sc administered every 6 hrs; assay type: functional; conditions: route subcutaneous; summary of the method: as §1
[25] = T>MIC in methicillin-resistant Staphylococcus aureus WIS-1 infected CD1 neutropenic mouse at 2-log kill dose of 53.9 mg/kg, sc administered every 6 hrs; assay type: functional; conditions: route subcutaneous
[26] = T>MIC in Streptococcus pneumoniae ATCC 10813 infected CD1 neutropenic mouse at 2-log kill dose of 0.552 mg/kg, sc administered every 6 hrs; assay type: functional; conditions: route subcutaneous
[27] = AUC in CD1 neutropenic mouse with bacterial infection in thigh at 160 mg/kg, sc; assay type: ADME, organism-based; parameters: dose 160 mg/kg, route subcutaneous; conditions: plasma; summary of the method: as §2
[28] = T>MIC in methicillin-resistant Staphylococcus aureus WIS-1 infected CD1 neutropenic mouse at static dose of 16.1 mg/kg, sc administered every 6 hrs; assay type: functional; conditions: route subcutaneous
[29] = T>MIC in Streptococcus pneumoniae ATCC 10813 infected CD1 neutropenic mouse at static dose of 0.180 mg/kg, sc administered every 6 hrs; assay type: functional; conditions: dose 0.18 mg/kg; route subcutaneous; summary of the method: as §1
[30] = test system: Pseudomonas aeruginosa; experiment: Antimicrobial activity against Pseudomonas aeruginosa ATCC 27853 by broth dilution method; assay type: functional; summary of the method: as §4
[31] = test system: Streptococcus pneumoniae; experiment: Antimicrobial activity against Streptococcus pneumoniae MNO-418 by broth dilution method; assay type: functional; summary of the method: as §4
[32] = test system: Staphylococcus aureus; experiment: Antimicrobial activity against methicillin-resistant Staphylococcus aureus WIS-1 by broth dilution method; assay type: functional; summary of the method: as §4
[33] = T>MIC in Staphylococcus aureus ATCC 33591 infected CD1 neutropenic mouse at static dose of 7.91 mg/kg, sc administered every 6 hrs; assay type: functional; conditions: route subcutaneous; summary of the method: as §1

With Nc1nc(/C(=N/O)C(=O)N[C@@H]2C(=O)N3C(C(=O)O)=C(/C=C4\CCN([C@@H]5CCNC5)C4=O)CS[C@H]23)ns1 [CEFTOBIPROLE] as the compound, how does the “fT>MIC” value [1] read?
The value was 31.6%.

What about the “fT>MIC” value [2] of the same compound?
Its value is 41.9%.

And the AUC at 10 mg/kg [3]?
Its AUC at 10 mg/kg is 5.85 µg·h/mL.

And the “fT>MIC” value [4]?
The value was 18.9%.

And the “fT>MIC” value [5]?
The value was 14.1%.

What about the “fT>MIC” value [6] of the same compound?
The value was 25.4%.

And the “fT>MIC” value [7]?
Its value is 29.9%.

And the half-life [8]?
Its half-life is 19.8 min.

What about the MIC [9] of the same compound?
The MIC was 0.06 µg/mL (≈ 0.112 µM).

And the Cmax [10]?
The Cmax was 31200 ng/mL.

What about the “fT>MIC” value [11] of the same compound?
Its value is 21.3%.

And the MIC [12]?
The MIC was 0.06 µg/mL (≈ 0.112 µM).

And the MIC [13]?
The MIC was 0.5 µg/mL (≈ 0.935 µM).

And the MIC [14]?
The MIC was 0.5 µg/mL (≈ 0.935 µM).

And the MIC [15]?
Its MIC is 0.5 µg/mL (≈ 0.935 µM).

What about the “fT>MIC” value [16] of the same compound?
Its value is 24.4%.

What about the “fT>MIC” value [17] of the same compound?
The value was 24.5%.

What about the MIC [18] of the same compound?
The MIC was 2 µg/mL (≈ 3.74 µM).

What about the half-life [19] of the same compound?
Its half-life is 31.7 min.

What about the “fT>MIC” value [20] of the same compound?
Its value is 98.8%.

And the “fT>MIC” value [21]?
The value was 18.4%.

And the “fT>MIC” value [22]?
The value was 22.2%.

What about the “fT>MIC” value [23] of the same compound?
The value was 46.7%.

What about the “fT>MIC” value [24] of the same compound?
Its value is 19.6%.

And the “fT>MIC” value [25]?
The value was 39.1%.

What about the “fT>MIC” value [26] of the same compound?
Its value is 24.8%.

And the AUC [27]?
The AUC was 213 µg·h/mL.

And the “fT>MIC” value [28]?
Its value is 25%.

What about the “fT>MIC” value [29] of the same compound?
The value was 19.4%.

And the MIC [30]?
Its MIC is 2 µg/mL (≈ 3.74 µM).

What about the MIC [31] of the same compound?
Its MIC is 0.015 µg/mL (≈ 0.0281 µM).

And the MIC [32]?
The MIC was 1 µg/mL (≈ 1.87 µM).

What about the “fT>MIC” value [33] of the same compound?
Its value is 19.1%.
